In ChEMBL document CHEMBL1811763, “Design, syntheses, and kinetic evaluation of 3-(phenylamino)oxazolidine-2,4-diones as potent cytochrome bc₁ complex inhibitors” (Bioorg Med Chem, 2011):
Activity calls are given as the source filed them. The calls are words filed in the database; no cut-off is given here.

Tests used:
Sus scrofa [1] = species: Sus scrofa; assay: Inhibition of pig heart Cytochrome b-c1 complex assessed as oxidation of DBH2 by spectrophotometer
How it was run: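 Porcine SCR preparation at 0.1 nM, reaction with 100 µM oxidized cytochrome c and 100 µM DBH2 in 100 mM PBS (pH 7.4), 0.3 mM EDTA; run at 23 °C both without and with 750 µM lauryl maltoside. For kinetics, DBH2 was varied over 20–200 µM with 0–5000 nM inhibitor, and Ki was fitted on a competitive model. DBH2 concentration was set from A288–A320.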

Sus scrofa [2] = species: Sus scrofa; assay: Inhibition of pig heart Succinate-ubiquinone oxidoreductase assessed as decrease of 2,6-dichlorophenolindophenol by spectrophotometer
How it was run: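 Complex II activity within porcine SCR, with succinate and DCIP as substrates. Final concentrations: 100 mM PBS pH 7.4, 0.3 mM EDTA, 20 mM succinate, 53 µM DCIP; adding enzyme starts the reaction. DCIP reduction was followed as absorbance decrease at 600 nm (ε 21 mM⁻¹ cm⁻¹).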

[3] = Inhibition of pig heart succinate-cytochrome c reductase (Electron transport protein complex 2/3) assessed as increase of cytochrome c by spectrophotometer; design: species or system Sus scrofa
[4] = Competitive inhibition of pig heart Cytochrome b-c1 complex using DBH2 as substrate by Line-weaverBurk plot analysis; design: species or system Sus scrofa
How it was run: (§1)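 Porcine SCR preparation (0.1 nM) as the bc1 source, at 23 °C in 100 mM PBS pH 7.4, 0.3 mM EDTA and 750 lauryl maltoside. Substrates were 100 oxidized cytochrome c and DBH₂ varied over 20–200. Cytochrome c reduction was followed with and without inhibitor. Km(DBH₂), Vmax and Ki came from double-reciprocal plots, assuming competitive inhibition.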

Sus scrofa [5] = species: Sus scrofa; assay: Inhibition of pig heart Succinate-ubiquinone oxidoreductase assessed as decrease of 2,6-dichlorophenolindophenol at 20 uM by spectrophotometer
Sus scrofa [6] = species: Sus scrofa; assay: Activity of pig heart Cytochrome b-c1 complex using DBH2 as substrate by Line-weaverBurk plot analysis; how it was run: as §1
[7] = Competitive inhibition of pig heart Cytochrome b-c1 complex using DBH2 as substrate in presence of lauryl maltoside by Line-weaverBurk plot analysis; design: species or system Sus scrofa; how it was run: as §1
Sus scrofa [8] = species: Sus scrofa; assay: Ratio Ki for pig heart Cytochrome b-c1 complex to Ki for pig heart succinate-cytochrome c reductase (Electron transport protein complex 2/3)
Sus scrofa [9] = species: Sus scrofa; assay: Activity of pig heart succinate-cytochrome c reductase (Electron transport protein complex 2/3) using cytochrome c as substrate by Line-weaverBurk plot analysis; type: tissue-based
How it was run: (§2)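 Overall succinate→cytochrome c activity of porcine SCR (0.1 nM) was measured at 23 °C in 100 mM PBS pH 7.4, 0.3 mM EDTA and 20 mM succinate. Cytochrome c was varied over 1.16–16.02, with inhibitor at graded levels. Km(cyt c), Vmax and Ki came from double-reciprocal plots, assuming non-competitive inhibition.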

[10] = Competitive inhibition of pig heart Cytochrome b-c1 complex using DBH2 as substrate in absence of lauryl maltoside by Line-weaverBurk plot analysis; design: species or system Sus scrofa
[11] = Non-competitive inhibition of pig heart succinate-cytochrome c reductase (Electron transport protein complex 2/3) using cytochrome c as substrate by Line-weaverBurk plot analysis; design: species or system Sus scrofa; how it was run: as §2
Sus scrofa [12] = species: Sus scrofa; assay: Ratio Vmax for pig heart succinate-cytochrome c reductase (Electron transport protein complex 2/3) to Vmax for pig heart Cytochrome b-c1 complex

SMILES	inhibition (Sus scrofa [1])	inhibition (Sus scrofa [2])	IC50 [3] [µM]	further results
Cc1cccc(C)c1NN1C(=O)OC(C)(c2ccc(Br)nc2)C1=O (centres undefined)	Active	inactive	> 1	
CC1(c2ccc(Br)nc2)OC(=O)N(Nc2ccc(Br)cc2)C1=O (centres undefined)	Active	inactive	> 1	
CC1(c2ccc(Oc3ccccc3)cc2)OC(=O)N(Nc2ccc(C(=O)O)cc2)C1=O (centres undefined)	Active	inactive	5.31	
CC1(c2ccc(Oc3ccccc3)cc2)OC(=O)N(Nc2ccc(C#N)cc2)C1=O (centres undefined)	Active	inactive	0.275	
CC1(c2ccc(Br)nc2)OC(=O)N(Nc2ccc(C(F)(F)F)cc2)C1=O (centres undefined)	Active	inactive	> 1	
COc1ccc(NN2C(=O)OC(C)(c3ccc(Br)nc3)C2=O)cc1 (centres undefined)	Active	inactive	> 1	
Cc1ccc(NN2C(=O)OC(C)(c3ccc(Oc4ccccc4)cc3)C2=O)c(C)c1 (centres undefined)	Active	inactive	0.0159	
CC1(c2ccc(Br)nc2)OC(=O)N(Nc2ccc(C#N)cc2)C1=O (centres undefined)	Active	inactive	> 1	
CC1(c2ccc(Br)nc2)OC(=O)N(Nc2ccc([N+](=O)[O-])cc2)C1=O (centres undefined)	Active	inactive	> 1	
CC1(c2ccc(Oc3ccccc3)cc2)OC(=O)N(Nc2ccc(F)cc2Br)C1=O (centres undefined)	Active	inactive	0.06	
CC1(c2ccc(Oc3ccccc3)cc2)OC(=O)N(Nc2ccc(C(F)(F)F)cc2)C1=O (centres undefined)	Active	inactive	0.0633	
Cc1cccc(C)c1NN1C(=O)OC(C)(c2ccc(Oc3ccccc3)cc2)C1=O (centres undefined)	Active	inactive	1.52	
COc1ccc(NN2C(=O)OC(C)(c3ccc(Oc4ccccc4)cc3)C2=O)cc1 (centres undefined)	Active	inactive	0.0579	
CC1(c2ccc(Br)nc2)OC(=O)N(Nc2ccc(F)cc2Br)C1=O (centres undefined)	Active	inactive	> 1	
Cc1ccc(NN2C(=O)OC(C)(c3ccc(Oc4ccccc4)cc3)C2=O)cc1 (centres undefined)	Active	inactive	0.0238	
CC1(c2ccc(Oc3ccccc3)cc2)OC(=O)N(Nc2ccccc2)C1=O (centres undefined)			0.00362	Ki [4]: 0.0514 µM; inhibition (Sus scrofa [5]): inactive; Km (Sus scrofa [6]): 66.2 µM; Vmax (Sus scrofa [6]): 0.0598 µM/s; IC50 [7]: 0.142 µM; Ratio Ki (Sus scrofa [8]): 15; Km (Sus scrofa [9]): 4.47 µM; Vmax (Sus scrofa [9]): 0.0081 µM/s; IC50 [10]: 0.0482 µM; IC50 [11]: 0.00478 µM; Ki [11]: 0.00362 µM
CC1(c2ccc(Oc3ccccc3)cc2)OC(=O)N(Nc2ccc(Cl)cc2)C1=O (centres undefined)	Active	inactive	0.0188	
CC1(c2ccc(Br)nc2)OC(=O)N(Nc2ccc(Cl)cc2)C1=O (centres undefined)	Active	inactive	> 1	
CO/C=C(/C(=O)OC)c1ccccc1Oc1cc(Oc2ccccc2C#N)ncn1 [AZOXYSTROBIN]				Ki [4]: 0.204 µM; Km (Sus scrofa [6]): 72.1 µM; Vmax (Sus scrofa [6]): 0.0528 µM/s; IC50 [7]: 0.527 µM; Km (Sus scrofa [9]): 4.37 µM; Vmax (Sus scrofa [9]): 0.0099 µM/s; IC50 [10]: 0.435 µM; IC50 [11]: 0.291 µM; Ki [11]: 0.295 µM
Cc1ccc(NN2C(=O)OC(C)(c3ccc(Br)nc3)C2=O)cc1 (centres undefined)	Active	inactive	> 1	
CC1(c2ccc(Oc3ccccc3)cc2)OC(=O)N(Nc2cccc(C(=O)O)c2)C1=O (centres undefined)	Active	inactive	0.024	
Cc1ccc(NN2C(=O)OC(C)(c3ccc(Br)nc3)C2=O)c(C)c1 (centres undefined)	Active	inactive	> 1	
CC1(c2ccc(Br)nc2)OC(=O)N(Nc2ccccc2)C1=O (centres undefined)	Active	inactive	> 1	
CC1(c2ccc(Oc3ccccc3)cc2)OC(=O)N(Nc2ccc(Br)cc2)C1=O (centres undefined)	Active	inactive	0.00944	Ki [4]: 0.329 µM; Ratio (Sus scrofa [12]): 0.14; inhibition (Sus scrofa [5]): inactive; Km (Sus scrofa [6]): 78 µM; Vmax (Sus scrofa [6]): 0.0574 µM/s; IC50 [7]: 1.05 µM; Ratio Ki (Sus scrofa [8]): 35; Km (Sus scrofa [9]): 4.45 µM; Vmax (Sus scrofa [9]): 0.0081 µM/s; IC50 [10]: 0.337 µM; IC50 [11]: 0.00903 µM; Ki [11]: 0.00944 µM
